# According to the M2OR odorant receptor database:
# Positions count from the first letter of the chain named.
# Tested on: T1, OR4L1
# T1 sequence (whole entry): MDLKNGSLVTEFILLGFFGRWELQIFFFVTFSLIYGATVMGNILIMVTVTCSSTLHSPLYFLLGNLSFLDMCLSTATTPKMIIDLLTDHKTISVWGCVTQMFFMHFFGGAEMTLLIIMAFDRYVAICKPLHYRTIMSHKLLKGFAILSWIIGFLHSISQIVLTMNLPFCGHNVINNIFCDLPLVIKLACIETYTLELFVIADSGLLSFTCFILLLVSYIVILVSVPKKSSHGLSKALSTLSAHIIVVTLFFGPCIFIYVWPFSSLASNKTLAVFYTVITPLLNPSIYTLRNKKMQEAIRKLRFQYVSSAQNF
# Settings: stereoisomer not certain
# Summary of the method: (§1)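 Transient luciferase assays in mammalian cell lines were common, though methods varied by source. The values come from published papers and their supplementary material, with extra details from the original authors when needed. Responsive refers to a measured signal the original authors judged statistically different from baseline, and non-responsive (inactive) to the remainder.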
# 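Further: active if original authors judged signal statistically different from baseline.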
row,Compound,odorant receptor agonist call
1,CCCCCCC=CCCC=O,inactive
2,CC1=C(O)C(=O)C(C)O1 (configuration not stated),inactive
3,CC1=NC(C)C(C)S1 (configuration not stated),inactive
4,CC1=C(O)C(=O)OC1C (configuration not stated),inactive
5,CCC1OC(=O)C(O)=C1C (configuration not stated),inactive
6,Cc1cnc(C)c(C)n1,inactive
7,CCCC(S)CCOC(C)=O (configuration not stated),inactive
8,CCC1OC(C)=C(O)C1=O (configuration not stated),inactive

# Molecular target: T2, OR4M1 (Homo sapiens) (UniProt Q8NGD0)
# T2 sequence (whole entry): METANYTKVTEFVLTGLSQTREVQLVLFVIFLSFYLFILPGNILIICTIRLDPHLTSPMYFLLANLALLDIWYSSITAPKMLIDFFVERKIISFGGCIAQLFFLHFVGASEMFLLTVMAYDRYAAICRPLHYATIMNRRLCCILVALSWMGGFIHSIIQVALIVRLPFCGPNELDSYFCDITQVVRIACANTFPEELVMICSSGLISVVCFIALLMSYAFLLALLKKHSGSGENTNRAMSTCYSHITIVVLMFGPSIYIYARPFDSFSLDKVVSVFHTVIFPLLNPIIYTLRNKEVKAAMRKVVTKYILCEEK
# Settings: stereoisomer not certain
# Summary of the method: as §1
row,Compound,odorant receptor agonist call
1,CCCCCCC=CCCC=O,inactive
2,CCCCC(S)C(C)CO (configuration not stated),inactive
3,CCCCCC(S)C(C)CO (configuration not stated),inactive
4,CC(CO)CS (configuration not stated),inactive
5,CC1=C(O)C(=O)C(C)O1 (configuration not stated),inactive
6,CC(=O)c1c(C)c([N+](=O)[O-])c(C(C)(C)C)c([N+](=O)[O-])c1C,inactive
7,CC1=NC(C)C(C)S1 (configuration not stated),inactive
8,CC1=C(O)C(=O)OC1C (configuration not stated),inactive
9,CCC1OC(=O)C(O)=C1C (configuration not stated),inactive
10,CC1CCCCCCCCCCCCC(=O)C1 (configuration not stated),inactive
11,Cc1cnc(C)c(C)n1,inactive
12,CCCC(S)CCOC(C)=O (configuration not stated),inactive
13,CCC1OC(C)=C(O)C1=O (configuration not stated),inactive
14,CCCCCC(=O)C(C)C(C)=O (configuration not stated),inactive
15,CCC(S)C(C)CO (configuration not stated),inactive

# Tested on: T3, OR4M1 H277N V279L L284H
# T3 sequence (whole entry): T2 sequence (whole entry) with H277N, V279L, L284H
# Settings: stereoisomer not certain
# Summary of the method: as §1
row,Compound,odorant receptor agonist call
1,CCCCCCC=CCCC=O,inactive
2,CC1=C(O)C(=O)C(C)O1 (configuration not stated),inactive
3,CC1=NC(C)C(C)S1 (configuration not stated),inactive
4,CC1=C(O)C(=O)OC1C (configuration not stated),inactive
5,CCC1OC(=O)C(O)=C1C (configuration not stated),inactive
6,Cc1cnc(C)c(C)n1,inactive
7,CCCC(S)CCOC(C)=O (configuration not stated),inactive
8,CCC1OC(C)=C(O)C1=O (configuration not stated),inactive

# Molecular target: T4, OR4M2 (Homo sapiens) (UniProt Q8NGB6)
# T4 sequence (whole entry): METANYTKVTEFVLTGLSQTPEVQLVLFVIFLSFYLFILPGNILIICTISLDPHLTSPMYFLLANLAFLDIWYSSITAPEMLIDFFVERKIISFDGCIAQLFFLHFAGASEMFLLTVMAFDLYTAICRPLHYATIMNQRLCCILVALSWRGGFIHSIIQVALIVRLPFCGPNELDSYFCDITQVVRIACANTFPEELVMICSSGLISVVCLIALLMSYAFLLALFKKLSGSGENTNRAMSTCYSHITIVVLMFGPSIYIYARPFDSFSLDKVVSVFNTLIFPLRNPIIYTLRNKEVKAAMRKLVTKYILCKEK
# Settings: stereoisomer not certain
# Summary of the method: as §1
row,Compound,odorant receptor agonist call
1,CCCCCCC=CCCC=O,inactive
2,CCCCC(S)C(C)CO (configuration not stated),inactive
3,CCCCCC(S)C(C)CO (configuration not stated),inactive
4,CC(CO)CS (configuration not stated),inactive
5,CC1=C(O)C(=O)C(C)O1 (configuration not stated),inactive
6,CC(=O)c1c(C)c([N+](=O)[O-])c(C(C)(C)C)c([N+](=O)[O-])c1C,inactive
7,CC1=NC(C)C(C)S1 (configuration not stated),inactive
8,CC1=C(O)C(=O)OC1C (configuration not stated),inactive
9,CCC1OC(=O)C(O)=C1C (configuration not stated),inactive
10,CC1CCCCCCCCCCCCC(=O)C1 (configuration not stated),inactive
11,Cc1cnc(C)c(C)n1,inactive
12,CCCC(S)CCOC(C)=O (configuration not stated),inactive
13,CCC1OC(C)=C(O)C1=O (configuration not stated),inactive
14,CCCCCC(=O)C(C)C(C)=O (configuration not stated),inactive
15,CCC(S)C(C)CO (configuration not stated),inactive

# Molecular target: T5, OR4N2 (Homo sapiens) (UniProt Q8NGD1)
# T5 sequence (whole entry): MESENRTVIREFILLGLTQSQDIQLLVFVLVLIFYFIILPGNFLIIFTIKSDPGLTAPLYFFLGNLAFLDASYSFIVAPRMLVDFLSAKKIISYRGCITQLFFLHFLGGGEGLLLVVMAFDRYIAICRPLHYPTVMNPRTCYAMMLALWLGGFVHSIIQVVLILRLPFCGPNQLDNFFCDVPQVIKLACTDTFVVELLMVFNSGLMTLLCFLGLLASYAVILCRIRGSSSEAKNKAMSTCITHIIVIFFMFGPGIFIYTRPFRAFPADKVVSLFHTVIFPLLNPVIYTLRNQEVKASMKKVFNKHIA
# Settings: stereoisomer not certain
# Summary of the method: as §1
row,Compound,odorant receptor agonist call
1,CCCCCCC=CCCC=O,inactive
2,CCCCC(S)C(C)CO (configuration not stated),inactive
3,CCCCCC(S)C(C)CO (configuration not stated),inactive
4,CC(CO)CS (configuration not stated),inactive
5,CC1=C(O)C(=O)C(C)O1 (configuration not stated),inactive
6,O=c1ccc2ccccc2o1,inactive
7,CC(=O)c1c(C)c([N+](=O)[O-])c(C(C)(C)C)c([N+](=O)[O-])c1C,inactive
8,CC1=NC(C)C(C)S1 (configuration not stated),inactive
9,CC1=C(O)C(=O)OC1C (configuration not stated),inactive
10,CCC1OC(=O)C(O)=C1C (configuration not stated),inactive
11,CC1CCCCCCCCCCCCC(=O)C1 (configuration not stated),inactive
12,Cc1cnc(C)c(C)n1,inactive
13,CCCC(S)CCOC(C)=O (configuration not stated),inactive
14,CCC1OC(C)=C(O)C1=O (configuration not stated),inactive
15,CCCCCC(=O)C(C)C(C)=O (configuration not stated),inactive
16,CCC(S)C(C)CO (configuration not stated),inactive
